Rows were chosen to be rich in hits. Some 2.6% of all compounds tested hit in one or more screens of this group.
Platelet DG rel: platelet dense granule release activity; AID 1663; human platelet-rich plasma, SFLLRN dense granule ATP release, luminescence; actives 0.22% (n = 300,000); inhibition, %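 (compounds screened at 7.5 µM in platelet-rich plasma)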;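 active = mean replicate score, as percent of positive control, at or above 50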
SENP1 FRET inh: SENP1 (human) catalytic domain inhibition | Q9P0U3 | recombinant SENP1 catalytic domain, CyPet-SUMO1-YPet FRET cleavage | inhibition, % at 10 µM | actives 0.21% (n = 360,000) | AID 624204;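 active = inhibition at least 30% at 10 µM, raw YFP signal under a set limit, fluorescence ratio 0.5 to 1.5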;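 note: 0% = enzyme with DMSO and 100% = no enzyme wells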
Target sequence (Q9P0U3 419-644 limits assumed): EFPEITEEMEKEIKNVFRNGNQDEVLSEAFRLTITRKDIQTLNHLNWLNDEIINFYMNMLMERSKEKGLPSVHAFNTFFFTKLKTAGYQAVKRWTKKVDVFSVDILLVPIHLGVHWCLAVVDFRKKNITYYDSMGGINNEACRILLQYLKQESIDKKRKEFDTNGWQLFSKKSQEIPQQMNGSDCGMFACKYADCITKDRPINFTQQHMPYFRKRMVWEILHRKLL
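Controls: no-enzyme wells low, DMSO-plus-enzyme wells high control. Test system: human recombinant His6-tagged SENP1 catalytic domain enzyme. Reagent: SFCypet-SUMO1-SFYpet FRET protein substrate, 25 nM final. Doses: one dose per compound, 10 µM, 0.5% DMSO. Detection: FRET, CFP and YFP emission. Timing: 50 min reaction at room temperature.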
SENP8 block-1: SENP8 (human) protease inhibition. inhibition, % at 20 µM. Q96LD8. AID 602440. recombinant SENP8, Nedd8 substrate fluorescence. actives 0.64% (n = 360,000); in the data active = inhibition mostly above about 40%, no sharp cut-off; inactive = mostly below about 27%
Target sequence (Q96LD8 whole entry, looked up): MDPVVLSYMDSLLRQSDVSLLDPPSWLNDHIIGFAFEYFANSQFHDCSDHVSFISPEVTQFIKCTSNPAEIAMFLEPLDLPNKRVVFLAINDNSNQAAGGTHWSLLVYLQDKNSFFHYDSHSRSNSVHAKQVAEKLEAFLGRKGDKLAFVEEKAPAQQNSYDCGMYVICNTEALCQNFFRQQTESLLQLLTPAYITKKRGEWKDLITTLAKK
SENP6 inh: blocks the human protease SENP6; actives 1.8% (n = 330,000); Q9GZR1; Recombinant SENP6 catalytic domain, aminoluciferin luminescence; inhibition, % at 10 µM;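 active = inhibition above about 50% at the single tested dose, limit read from the data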;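 note: plate controls were DMSO wells with enzyme for no effect and DMSO wells lacking enzyme for full effect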
SENP8 block-2: inhibitors of human SENP8 protease. purified SENP8, Z-RLRGG-aminoluciferin cleavage, luminescence. inhibition, % at 10 µM. actives 1.2% (n = 330,000); in the data active = inhibition above about 50%
SENP7 inh: blocks the human protease SENP7; AID 434973; inhibition, % at 5 µM; actives 1.5% (n = 330,000); recombinant SENP7, Z-RLRGG-aminoluciferin luminescence, 40 min;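 active = inhibition above about 50% at the single test dose, limit read from the data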;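 note: plate controls were DMSO with enzyme for no effect and no enzyme buffer wells for full effect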
SENP8 confirm: confirmation of human SENP8 protease inhibitors; shares compounds with SENP7 inh; Recombinant SENP8, Z-RLRGG-aminoluciferin luminescence, 60 min; inhibition, % at 12.5 µM; actives 40% (n = 6,200); AID 488912;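 active = mean inhibition across replicates above about 50%, limit read from the data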
SENP6 conf: confirmation of human SENP6 protease inhibitors; shares compounds with SENP7 inh; recombinant SENP6, Z-RLRGG-aminoluciferin luminescence; inhibition, % at 12.5 µM; actives 58% (n = 6,200)
SENP7 confirm: confirmation of human SENP7 protease inhibitors | shares compounds with SENP7 inh | recombinant SENP7, Z-RLRGG-aminoluciferin luminescence, 40 min | inhibition, % at 12.5 µM | actives 69% (n = 6,200)
Casp3 SENP sel: caspase-3 inhibition (SENP selectivity assay); purified caspase-3, Z-DEVD-aminoluciferin luminescence, 60 min; shares compounds with SENP7 inh; actives 60% (n = 6,200); inhibition, % at 12.5 µM;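 active = mean inhibition above about 50%, limit read from the data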;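 note: plate controls were enzyme with DMSO for no effect and wells without caspase-3 for full effect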
Target sequence (P42574 28-227 limits assumed): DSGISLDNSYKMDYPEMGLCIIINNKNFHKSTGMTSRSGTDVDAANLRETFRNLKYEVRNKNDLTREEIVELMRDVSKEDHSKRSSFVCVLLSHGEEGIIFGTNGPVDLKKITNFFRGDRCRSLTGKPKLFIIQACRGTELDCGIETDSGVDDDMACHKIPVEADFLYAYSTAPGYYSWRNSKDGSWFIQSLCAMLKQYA
SENP luc ctr: interferes with luciferase luminescence in SENP counter-screen; actives 39% (n = 6,200); Pre-incubated SENP8/Z-RLRGG-aminoluciferin, luciferase luminescence interference; AID 488919; inhibition, % at 12.5 µM; shares compounds with SENP7 inh;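 active = mean inhibition above about 50% when retested at one dose, limit read from the data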;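 note: plate controls were DMSO wells with completed reaction for no effect and substrate without enzyme for full effect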
* = called active by the depositor; i = inactive; x = no result given.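 Rule for the calls, unless noted: active = mean inhibition above about 50% in the one-dose retest (limit read from the data); inactive = the rest.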

SMILES | Platelet DG rel | SENP1 FRET inh | SENP8 block-1 | SENP6 inh | SENP8 block-2 | SENP7 inh | SENP8 confirm | SENP6 conf | SENP7 confirm | Casp3 SENP sel | SENP luc ctr
COc1cc(NC(=S)N2c3ccccc3CC2C)cc(OC)c1 (stereo not given) | -4 | -5 | -10 | -7 | 0 | -2 | x | x | x | x | x
O=C(Oc1ccc(-c2ccccc2)cc1)N1CCCCC1 | -12 | 0 | 0 | 53* | 18 | 33 | -4 | -5 | -6 | -2 | -4
CN(C)c1ccc(CCc2ccc(N)cc2)cc1 | 12 | 4 | -460 | -8 | -5 | 11 | x | x | x | x | x
COc1ccc(OC)c(N=Cc2c(O)c3ccccc3oc2=O)c1 | 0 | -27 | -82 | -21 | -25 | -1 | x | x | x | x | x
CC(=O)NCc1ccc(-c2csc(-c3cccs3)n2)cc1 | 8 | -5 | -67 | 62* | 36 | 40 | 48 | 43 | 73* | 35 | 57*
CCC(C)n1c(-c2ccco2)nc2nc3ccccc3nc21 (stereo not given) | -2 | x | x | -6 | 1 | 7 | x | x | x | x | x
COc1cccc(-c2cn3nc(C)c(C)nc3n2)c1 | 74* | -25 | i | 83* | 60* | -3 | 90* | 93* | 101* | 97* | 61*
O=C(Nc1nc2ccccc2s1)c1ccc(Cl)s1 | 4 | 3 | -289 | 77* | 67* | 82* | 14 | 50 | 51* | 41 | 17
CC(=O)Nc1cccc(-c2csc(Nc3ccc(C)cn3)n2)c1 | 2 | 2 | -12 | 69* | 36 | 58* | 66* | 64* | 87* | 22 | 44
N/C(=N\OC(=O)Nc1ccccc1)c1ncc(C(F)(F)F)cc1Cl | -1 | 2 | 20 | 50* | 29 | 7 | 52* | 47 | 77* | 69* | 57*
Cc1ccccc1-c1cc2c(nn1)-c1ccccc1C2=O | 5 | 2 | 105* | 100* | 96* | 98* | 83* | 99* | 102* | 98* | 56*
NC(Cc1ccccc1)c1csc(Nc2nncc3ccccc23)n1 (stereo not given) | x | -27 | -127 | x | x | x | x | x | x | x | x
Oc1ccc(N=Nc2ccc(Br)cc2)c(O)c1 | 18 | 4 | 27 | 99* | 96* | 89* | 93* | 93* | 98* | 72* | 82*
CCc1ccc(C(=O)O)cc1 | -3 | 1 | 29 | 7 | 0 | -5 | x | x | x | x | x
CCCC(=O)Nc1ccc(NC(=O)c2cc3ccccc3o2)c(OC)c1 | 4 | -2 | -22 | 29 | 2 | 54* | 8 | 6 | 27 | 19 | 7
O=[N+]([O-])c1ccc(Oc2ccc(S(=O)(=O)Nc3ccccc3)cc2)cc1 | -3 | 2 | 18 | 3 | 5 | -4 | x | x | x | x | x
CN(C)C(=O)COC(=O)c1ccccc1Nc1ccc(SC(F)F)cc1 | 0 | 1 | -172 | -4 | 52* | 62* | 30 | 60* | 84* | 25 | 6
O=C(OCC(=O)N1CCc2ccccc21)c1ccccc1F | 20 | -2 | 10 | 58* | 33 | 43 | 43 | 38 | 76* | 64* | 5
CCn1ncc(C2=NOC(C(=O)N3CCC(C(N)=O)CC3)C2)c1C (stereo not given) | 6 | 1 | 10 | 1 | -3 | 0 | x | x | x | x | x
Cn1nc([N+](=O)[O-])nc1N1CCN(c2ccc(F)cc2)CC1 | 0 | 0 | 12 | 19 | -3 | 7 | x | x | x | x | x
COc1ccc(-c2nc(-c3ccc(Br)o3)no2)cc1 | 22 | -3 | 4 | 49 | 25 | 70* | 6 | 12 | 11 | 27 | 9
COc1ccc(/C(N)=N/OC(=O)c2cccs2)cc1 | 0 | 2 | 11 | 77* | 58* | 15 | 64* | 74* | 95* | 75* | 82*
COc1cc2sc3cc(NCCCN4CCOCC4)ccc3c(=O)c2cc1OC | x | -30 | -463 | 69* | 43 | 75* | -10 | -4 | -2 | 17 | 29
Cc1ccc(S(=O)(=O)Nc2nc3ccccc3nc2N2CCN(c3ccccc3F)CC2)cc1 | 8 | -5 | -482 | -9 | 1 | 1 | x | x | x | x | x
C=CCn1c(SCn2nnc3ccccc3c2=O)nc2scc(-c3cccs3)c2c1=O | 6 | 3 | 10 | -4 | -1 | 74* | 7 | 6 | 2 | 1 | 3
SMILES | Platelet DG rel | SENP1 FRET inh | SENP8 block-1 | SENP6 inh | SENP8 block-2 | SENP7 inh | SENP8 confirm | SENP6 conf | SENP7 confirm | Casp3 SENP sel | SENP luc ctr
CCOc1cc(-c2nc(-c3ccccc3OC)no2)cc(OCC)c1OCC | 0 | 3 | 6 | -12 | -10 | -12 | x | x | x | x | x
C(=NN=C1c2ccccc2-c2ccccc21)c1c[nH]c2ccccc12 | x | -1 | 38 | x | x | x | x | x | x | x | x
O=C(Nc1ccc2c(c1)CCC2)c1cc(F)cc(F)c1 | x | -2 | 4 | 72* | 70* | 77* | 39 | 78* | 95* | 65* | 22
Cc1csc(=O)n1CCC(=O)OCC(=O)Nc1ccc(S(N)(=O)=O)cc1 | x | -1 | 9 | 7 | 1 | 13 | x | x | x | x | x
Cc1ccccc1C(=O)NCCc1nnc(SCC(=O)Nc2nc(-c3ccccc3)cs2)n1C | -6 | 0 | 2 | -3 | 5 | -4 | x | x | x | x | x
CCOC(=O)c1ccc(Nc2ncccc2[N+](=O)[O-])cc1 | 5 | 1 | 40 | 24 | 34 | 83* | 32 | 39 | 48 | 57* | 6
CS/C(N)=N/C(=S)Nc1cccc(Cl)c1 | -13 | 2 | 22 | 58* | 5 | 21 | 72* | 68* | 88* | 57* | 76*
Cn1c(=O)[nH]c(=O)c2c1nc(N1CCCC1)n2CCO | 4 | 0 | 8 | 13 | 0 | 0 | x | x | x | x | x
CCOC(=O)c1cc(=O)n2c(nc3ccccc32)[nH]1 | 9 | -1 | -471 | 84* | 76* | 79* | 82* | 83* | 96* | 94* | 56*
CC(C)CSC1=NSC2=NC(=O)/C(=C\c3cccs3)C(=N)N12 | 0 | -6 | 10 | 68* | 34 | 11 | 51* | 53* | 48 | 28 | 39
COc1ccc(CN2CCC(C(=O)N(C)CCc3ccc(OC)c(OC)c3)CC2)c(OC)c1 | -1 | 3 | 26 | -21 | -4 | 4 | x | x | x | x | x
